A word on the IC50: it is the concentration needed to halve the response being measured.

Molecules are shown by their SMILES. Entries after “also recorded” stand apart in the source; their conditions may differ. Marks after values point to notes of the source that are not given here.

This is an account of results in PMC3576184 (Oncology Letters, 2012).

The subject of data set [1] is vascular smooth muscle cells. Conditions: via inhibition of Ras/MAPK signal pathway; cited from earlier work.
In another data set the test system is rat neutrophils. Conditions: through suppression of Akt and PLD activation; cited from earlier work.
The subject of a further data set is WEHI-3 cell allograft. Briefly: BALB/c mouse WEHI-3 allograft leukemia model. Type of data set: in vivo, BALB/c mice. In a few lines:
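30 BALB/c mice (6 weeks, 22–25 g) in five groups: 2-glycofurol vehicle; 1×10^7 WEHI-3 cells i.v.; test compound 100 mg/kg/day i.v. for 7 days; cells plus compound; or cells, then compound for 7 days. Weighed every 7 days; killed with CO2 at day 28, spleen and liver weighed. Blood leukocytes were red-cell-lysed, stained, and read by flow cytometry for surface markers including CD11b and CD45.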

Another data set has as its system HL-60 cells. The settings on record: cited from earlier work.
Data set [2] is described as follows: Cytotoxicity on normal human PBMCs. Format: cell-based. Conditions: normal human peripheral blood mononuclear cells (PBMCs).
The next data set has as its system WEHI-3 cells. Briefly: MTT viability assay in WEHI-3 cells. Format: cell-based, murine. In a few lines:
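WEHI-3 murine myelomonocytic cells were grown in RPMI-1640 with 10% FBS, 2 mM L-glutamine, penicillin and streptomycin at 37°C, 5% CO2. About 2×10^4 cells/well were plated for 24 h. Test compound in DMSO was added at final 0.78–25 μM, with 0.1% DMSO as control. After 24 h, viability was read by MTT across three separate experiments.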

The nature of data set [3]: Safety evaluation in BALB/c mice. Type of data set: in vivo. The settings on record: for BUN (blood urea nitrogen) / Body weight / Liver weight / Spleen weight / sGOT (serum glutamic-oxaloacetic transaminase) / sGPT (serum glutamic-pyruvic transaminase) / ALB (albumin) / LDH (lactate dehydrogenase) / PRO (total protein): mean ± SD, n=6; for ALB (albumin) / LDH (lactate dehydrogenase) / PRO (total protein): blood. In a few lines:
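30 BALB/c mice in five groups received i.v. PBS, 2-glycofurol solvent, or test compound at 5, 50 or 100 mg/kg/day for 7 days. Mice were killed with CO2 at day 7. Body, liver and spleen weights were recorded. Blood was assayed for LDH, albumin, total protein, sGPT, sGOT and BUN. Spleen and liver went to histopathology. Groups were compared with controls by Student's t-test.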

Setting [4] is: 100 mg/kg, flow cytometry, vs leukemia group.
The mark [5] stands for this setting: 5 mg/kg i.v. once daily for 7 days.
Setting [6] is: 50 mg/kg i.v. once daily for 7 days.
The mark [7] stands for this setting: 100 mg/kg i.v. once daily for 7 days.

Take `O=Cc1ccccc1OCc1ccccc1` [2-benzyloxybenzaldehyde]: in data set [1], the “effect on cell proliferation” value is “exhibited antiproliferative effects”. For the same molecule, the superoxide anion generation entry in the data set on rat neutrophils is recorded as “inhibits superoxide anion generation”.
Regarding `COc1cccc(COc2ccccc2C=O)c1` [CCY-1a-E2, 2-[(3-methoxybenzyl)oxy]benzaldehyde], in the data set on WEHI-3 cell allograft (setting [4]), the “level of CD11b on leukocytes” value is listed as “significantly decreased” and the “level of CD45 on leukocytes” value was “significantly decreased”. The Liver weight result in the data set with WEHI-3 cell allograft (100 mg/kg/day i.v. 7 days, day 28) was “significantly different; also recorded: inhibited the spleen and liver growth”. Moreover, the “body weight vs control mice” value in the data set with WEHI-3 cell allograft (CCY-1a-E2 100 mg/kg group (no WEHI-3 cells), i.v. 7 days, up to day 28) was “not significantly decreased”. For the same molecule, the “infiltration of immature myeloblastic cells into the splenic red pulp (histopathology)” value in the data set with WEHI-3 cell allograft (treated leukemic mice vs untreated leukemia group, data not shown) is recorded as “eliminated”. Also, in the data set with HL-60 cells, the apoptosis entry was “induced cell apoptosis”, the cell cycle effect result was “induced G2/M phase arrest” and the “percentage of viable cells” value is reported as “decreased the percentage of viable cells”. In data set [2], this molecule yielded a concentration for half-maximal inhibition (IC50) above 20 µM. In addition, the IC50 in the data set with WEHI-3 cells (Mus musculus, WEHI-3, 24 h, read-out: IC50 (cell viability, MTT)) turned out to be 5 µM. In addition, the “percentage of viable cells” value in the data set on WEHI-3 cells (WEHI-3 cells, 0.78-25 μM, 24 h, MTT) is on record as “decreased the percentage of viable cells in a concentration-dependent manner”. Moreover, in data set [3] (setting [5]), the “BUN (blood urea nitrogen)” value came out at 30.33 ± 5.02 mg/dL, the Body weight is 28.42±1.13^a g, the Liver weight was found to be 4.42±0.47 g/100 g body weight and the Spleen weight turned out to be 0.35±0.06 g/100 g body weight. In addition, in data set [3] (setting [5]), the “sGOT (serum glutamic-oxaloacetic transaminase)” value is reported as 105.83±22.16 U/l, the “sGPT (serum glutamic-pyruvic transaminase)” value worked out at 41.83±8.94 U/l, the “ALB (albumin)” value came to 1.58 ± 0.38 g/dL and the “LDH (lactate dehydrogenase)” value worked out at 298.00±62.22 U/l. Also, the “PRO (total protein)” value in data set [3] (setting [5]) was found to be 3.68 ± 0.60 g/dL. Moreover, in data set [3] (setting [6]), the “BUN (blood urea nitrogen)” value is 26.17 ± 2.42 mg/dL, the Body weight is listed as 28.88±1.52^a g, the Liver weight amounted to 4.18±0.33 g/100 g body weight and the Spleen weight worked out at 0.31±0.06 g/100 g body weight. In data set [3] (setting [6]), the “sGOT (serum glutamic-oxaloacetic transaminase)” value came to 79.98±26.10 U/l, the “sGPT (serum glutamic-pyruvic transaminase)” value came to 43.92±16.02 U/l, the “ALB (albumin)” value was found to be 1.73 ± 0.26 g/dL and the “LDH (lactate dehydrogenase)” value was 244.83±46.99 U/l. In addition, the “PRO (total protein)” value in data set [3] (setting [6]) was found to be 4.06 ± 0.58 g/dL. In data set [3] (setting [7]), the “BUN (blood urea nitrogen)” value stood at 28.92 ± 2.20 mg/dL, the Body weight is reported as 28.90±0.51^a g, the Liver weight is 4.17±0.26 g/100 g body weight and the Spleen weight came to 0.37±0.04 g/100 g body weight. For the same molecule, in data set [3] (setting [7]), the “sGOT (serum glutamic-oxaloacetic transaminase)” value is reported as 115.12±15.08 U/l, the “sGPT (serum glutamic-pyruvic transaminase)” value turned out to be 41.83±10.02 U/l, the “ALB (albumin)” value was determined as 1.84 ± 0.13 g/dL and the “LDH (lactate dehydrogenase)” value was 270.83±42.09 U/l. For the same molecule, in data set [3] (setting [7]), the “PRO (total protein)” value turned out to be 4.77 ± 0.46 g/dL. Also, in data set [3] (5, 50 and 100 mg/kg i.v. for 7 days), the “sGPT and sGOT levels vs normal range” value is recorded as “within the normal value range”. For the same molecule, in data set [3] (5, 50 and 100 mg/kg, vs vehicle-treated controls, data not shown), the “histopathology of spleen and liver” value is reported as “No significant microscopic aberrations”.
